This passage reports MIC, CC50 and selectivity ratio results from ChEMBL document CHEMBL4190362, “Synthesis, biological evaluation and quantitative structure-active relationships of 1,3-thiazolidin-4-one derivatives. A promising chemical scaffold endowed with high antifungal potency and low cytotoxicity” (Eur J Med Chem, 2017).

Molecules are shown by their SMILES. Values after ≈ are worked out from the molar mass of the structure shown.

One series concerns Pichia kudriavzevii. The series can be described thus: Antifungal activity against Candida krusei clinical isolates assessed as inhibition of microbial growth incubated for 24 hrs by broth microdilution method. It is filed as functional. Put shortly: (§1)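 Twenty-two clinical Candida isolates (8 C. albicans, 4 C. glabrata, 3 C. tropicalis, 3 C. krusei, 2 C. parapsilosis, 2 C. sake) were identified by colony morphology and biochemistry and subcultured at 35 °C for purity. Compounds were dissolved in DMSO and tested by broth microdilution in Sabouraud dextrose broth per NCCLS/CLSI/EUCAST guidance. Values are geometric mean MIC per species (µg/mL).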

Series [1] deals with Streptococcus alpha-hemolyticus (Streptococcus sp.). Description: Antibacterial activity against Streptococcus Streptococcus alpha hemolyticus assessed as inhibition of microbial growth incubated for 18 to 22 hrs by broth microdilution method. (Broth dilution looks for growth in wells or tubes with falling amounts of substance.)
Series [2] is described as follows: Cytotoxicity against human Hep2 cells assessed as reduction in cell viability incubated for 24 hrs by trypan blue dye exclusion assay. Conditions: HEp-2 cells. It is filed as cell-based. The gist of the method:
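Hep2 (human laryngeal epidermoid carcinoma) cells were exposed to five concentrations from 0.05 to 100 µg/mL for 24 h at 37 °C, and viability was scored by Trypan Blue exclusion as survival fraction. Controls were medium alone, DMSO-treated cells and 1 mM sodium nitroprusside. CC50 is the mean ± SD of at least three independent experiments.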

The subject of the next series is Candida parapsilosis. The series can be described thus: Antifungal activity against Candida parapsilosis clinical isolates assessed as inhibition of microbial growth incubated for 24 hrs by broth microdilution method. It is filed as functional. Conditions: Lodderomyces parapsilosis. Put shortly:
as §1

The subject of the next series is Staphylococcus aureus. Description: Antibacterial activity against Staphylococcus aureus assessed as inhibition of microbial growth incubated for 18 to 22 hrs by broth microdilution method. Type of series: functional. Put shortly: (§2)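 Broth microdilution in Mueller-Hinton II broth following NCCLS recommendations; compounds dissolved in DMSO.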
A further series has as its system Klebsiella oxytoca. Description: Antibacterial activity against Klebsiella oxytoca assessed as inhibition of microbial growth incubated for 18 to 22 hrs by broth microdilution method. It is filed as functional. The gist of the method: as §2
The subject of another series is Candida tropicalis. The series can be described thus: Antifungal activity against Candida tropicalis clinical isolates assessed as inhibition of microbial growth incubated for 24 hrs by broth microdilution method. It is filed as functional. Put shortly:
as §1

Another series deals with [Candida] sake. Description: Antifungal activity against Candida sake clinical isolates assessed as inhibition of microbial growth incubated for 24 hrs by broth microdilution method. It is filed as functional. Conditions: Fermentozyma sake. The gist of the method: as §1
In another series the test system is Proteus mirabilis. The series can be described thus: Antibacterial activity against Proteus mirabilis assessed as inhibition of microbial growth incubated for 18 to 22 hrs by broth microdilution method. Type of series: functional. Put shortly: as §2
Another series deals with Candida albicans. Description: Antifungal activity against Candida albicans clinical isolates assessed as inhibition of microbial growth incubated for 24 hrs by broth microdilution method. Type of series: functional. The gist of the method: as §1
The nature of series [3]: Selectivity index, ratio of CC50 for human Hep2 cells to MIC for Candida albicans clinical isolates. It is filed as toxicity. The conditions noted are these: HEp-2 cells, read-out: Selectivity Index. Put shortly: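 Calculated as Hep2 CC50 (Trypan Blue exclusion, 24 h, 37 °C) divided by MIC against C. albicans.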
In another series the test system is Enterobacter. The series can be described thus: Antibacterial activity against Enterobacter spp. assessed as inhibition of microbial growth incubated for 18 to 22 hrs by broth microdilution method. Type of series: functional. Put shortly: as §2
A further series deals with Nakaseomyces glabratus. Description: Antifungal activity against Candida glabrata clinical isolates assessed as inhibition of microbial growth incubated for 24 hrs by broth microdilution method. It is filed as functional. The gist of the method:
as §1

The test system of a further series is Enterococcus faecalis. The series can be described thus: Antibacterial activity against Streptococcus faecalis assessed as inhibition of microbial growth incubated for 18 to 22 hrs by broth microdilution method. Type of series: functional. The gist of the method: as §2
A further series concerns Staphylococcus warneri. Description: Antibacterial activity against Staphylococcus warneri assessed as inhibition of microbial growth incubated for 18 to 22 hrs by broth microdilution method. Type of series: functional. Put shortly:
as §2

Another series relates to Escherichia coli. The series can be described thus: Antibacterial activity against Escherichia coli assessed as inhibition of microbial growth incubated for 18 to 22 hrs by broth microdilution method. Type of series: functional. The gist of the method: as §2

`CC(C)=N/N=C1\NC(=O)CS1`: the minimum inhibitory concentration (MIC) (as a rule, the least concentration at which growth counts as inhibited) in the series on Pichia kudriavzevii is 2 µg/mL; in series [1] it was at least 256 µg/mL; in the series with Candida parapsilosis, 2 µg/mL; with Staphylococcus aureus, at least 256 µg/mL; in the series on Klebsiella oxytoca, at least 256 µg/mL; in the series with Candida tropicalis, 2 µg/mL. Also, the minimal inhibitory concentration (MIC) in [Candida] sake was 2 µg/mL; in the series with Proteus mirabilis, at least 256 µg/mL; in the series with Candida albicans it was 2 µg/mL; with Enterobacter it was at least 256 µg/mL; in the series on Nakaseomyces glabratus it was 2 µg/mL; with Enterococcus faecalis, at least 256 µg/mL. Besides, the minimal inhibitory concentration (MIC) in the series with Staphylococcus warneri and in the series with Escherichia coli was at least 256 µg/mL in each case. Moreover, the CC50 (usually the concentration that lowers cell viability or growth by half) at 24 h in series [2] was 68.4 µg/mL (≈ 399 µM). Also, the selectivity ratio in [3] was 34.

For the compound `CCC/C(C)=N\N=C1/NC(=O)CS1`, the minimal inhibitory concentration (MIC) with Pichia kudriavzevii was 2 µg/mL; in series [1] it was at least 256 µg/mL; with Candida parapsilosis it was 2 µg/mL; in the series with Staphylococcus aureus it was at least 256 µg/mL; in the series on Klebsiella oxytoca, at least 256 µg/mL; with Candida tropicalis, 2 µg/mL. The MIC in [Candida] sake was 2 µg/mL; in the series on Proteus mirabilis, at least 256 µg/mL; with Candida albicans it was 2 µg/mL; in the series on Enterobacter it was at least 256 µg/mL; with Nakaseomyces glabratus, 2 µg/mL; in the series on Enterococcus faecalis, at least 256 µg/mL. The MIC with Staphylococcus warneri and in the series on Escherichia coli was at least 256 µg/mL in each case. Also, in [2], the CC50 at 24 h was determined as 93.4 µg/mL (≈ 469 µM). Moreover, the selectivity ratio in series [3] worked out at 46.5.

For `C/C(=N/N=C1/SCC(=O)N1Cc1ccccc1)c1cccnc1`, the minimum inhibitory concentration (MIC) in the series with Pichia kudriavzevii was 2 µg/mL; in the series with Candida parapsilosis it was 2 µg/mL; in the series on Staphylococcus aureus, at least 256 µg/mL; in the series with Klebsiella oxytoca, at least 256 µg/mL; with Candida tropicalis, 2 µg/mL; in series [Candida] sake it was 2 µg/mL. Moreover, the minimum inhibitory concentration (MIC) is at least 256 µg/mL in the series with Proteus mirabilis; 2 µg/mL with Candida albicans; at least 256 µg/mL in the series on Enterobacter; 2 µg/mL in the series with Nakaseomyces glabratus; at least 256 µg/mL in the series on Enterococcus faecalis; at least 256 µg/mL in the series with Staphylococcus warneri. In addition, the MIC with Escherichia coli was at least 256 µg/mL. Further, in series [2], the CC50 at 24 h amounted to 37.4 µg/mL (≈ 115 µM). In series [3], the selectivity ratio amounted to 18.5.

As to `C/C(=N/N=C1\NC(=O)CS1)c1ccc2ccc3ccccc3c2c1`, the MIC in the series on Pichia kudriavzevii is 8 µg/mL; in series [1], at least 256 µg/mL; in the series on Candida parapsilosis, 16 µg/mL; in the series on Staphylococcus aureus, at least 256 µg/mL; with Klebsiella oxytoca it was at least 256 µg/mL; in the series with Candida tropicalis, 4 µg/mL. In addition, the MIC in series [Candida] sake was 16 µg/mL; in the series on Proteus mirabilis, at least 256 µg/mL; in the series on Candida albicans, 4 µg/mL; in the series on Enterobacter it was at least 256 µg/mL; in the series on Nakaseomyces glabratus, 4 µg/mL; in the series on Enterococcus faecalis, at least 256 µg/mL. For the same compound, the minimal inhibitory concentration (MIC) in the series with Staphylococcus warneri and in the series on Escherichia coli was at least 256 µg/mL throughout.

Consider `CC(=O)c1ccc(/C(C)=N\N=C2/NC(=O)CS2)cc1`, for which the minimal inhibitory concentration (MIC) was 8 µg/mL with Pichia kudriavzevii; at least 256 µg/mL in [1]; 2 µg/mL with Candida parapsilosis; at least 256 µg/mL in the series on Staphylococcus aureus; at least 256 µg/mL in the series on Klebsiella oxytoca; 2 µg/mL with Candida tropicalis. Besides, the MIC in [Candida] sake was 8 µg/mL; in the series with Proteus mirabilis it was at least 256 µg/mL; in the series on Candida albicans, 2 µg/mL; in the series on Enterobacter, at least 256 µg/mL; in the series on Nakaseomyces glabratus, 2 µg/mL; in the series with Enterococcus faecalis, at least 256 µg/mL. The minimum inhibitory concentration (MIC) with Staphylococcus warneri and in the series on Escherichia coli was at least 256 µg/mL each time.

Take `O=C1CS/C(=N/N=C2CCCCC2)N1Cc1ccccc1`: the minimum inhibitory concentration (MIC) was 2 µg/mL in the series on Pichia kudriavzevii; 2 µg/mL in the series on Candida parapsilosis; at least 256 µg/mL with Staphylococcus aureus; at least 256 µg/mL with Klebsiella oxytoca; 2 µg/mL with Candida tropicalis; 2 µg/mL in [Candida] sake. Moreover, the minimal inhibitory concentration (MIC) in the series with Proteus mirabilis is at least 256 µg/mL; in the series on Candida albicans, 2 µg/mL; with Enterobacter, at least 256 µg/mL; in the series with Nakaseomyces glabratus, 2 µg/mL; with Enterococcus faecalis it was at least 256 µg/mL; in the series on Staphylococcus warneri, at least 256 µg/mL. Also, the minimum inhibitory concentration (MIC) in the series with Escherichia coli is at least 256 µg/mL. Moreover, the CC50 at 24 h in series [2] is 22.8 µg/mL (≈ 75.6 µM). Moreover, the selectivity ratio in [3] was found to be 11.

Turning to `Clc1ccccc1C(c1ccccc1)(c1ccccc1)n1ccnc1` [CLOTRIMAZOLE], the MIC (with Pichia kudriavzevii; in the series with Candida parapsilosis; in the series on Candida tropicalis; in [Candida] sake; in the series on Candida albicans; in the series with Nakaseomyces glabratus) was 2 µg/mL in each case. The CC50 at 24 h in series [2] is 38.8 µg/mL (≈ 113 µM). Moreover, the selectivity ratio in series [3] is 19.
